In ChEMBL document CHEMBL1275566, “MexCD-OprJ multidrug efflux system of Pseudomonas aeruginosa: involvement in chlorhexidine resistance and induction by membrane-damaging agents dependent upon the AlgU stress response sigma factor” (2008):
In brackets after ≈: the same amount, converted by molar mass. Activity calls are given as the source filed them. No cut-off for these calls is given here.

Tests used:
Pseudomonas aeruginosa [1] = experiment: Induction of mexCD-oprJ expression in Pseudomonas aeruginosa PAO1 K767 at 3 ug/ml after 2.5 hrs by semiquantitative RT-PCR; format: functional, organism-based
Pseudomonas aeruginosa [2] = experiment: Induction of mexCD-oprJ expression in mexB and mexXY deficient and AlgU-negative Pseudomonas aeruginosa K2897 at 0.33 ug/ml by semiquantitative RT-PCR; format: functional, organism-based
Pseudomonas aeruginosa [3] = experiment: Induction of mexCD-oprJ expression in AlgU-negative and NfxB-negative Pseudomonas aeruginosa K2895
Pseudomonas aeruginosa [4] = experiment: Antimicrobial activity against CDJ and AlgU-positive Pseudomonas aeruginosa K1542; format: functional
Pseudomonas aeruginosa [5] = experiment: Induction of mexCD-oprJ expression in Pseudomonas aeruginosa PAO1 K767 at 2.5 ug/ml after 2.5 hrs by semiquantitative RT-PCR; format: functional, organism-based
Pseudomonas aeruginosa [6] = experiment: Antimicrobial activity against CDJ and AlgU-negative Pseudomonas aeruginosa K2898; format: functional
How it was run: (§1)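 Broth susceptibility testing of P. aeruginosa strains in LB at 37°C. Strains are defined by mexCD-oprJ status (CDJ+ means present and CHX-inducible but not expressed untreated; CDJ− means deleted) and by algU status.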

Pseudomonas aeruginosa [7] = experiment: Antimicrobial activity against CDJ-positive and AlgU-negative Pseudomonas aeruginosa K2443 harboring plasmid pMMB206 carrying AlgU gene; format: functional
Pseudomonas aeruginosa [8] = experiment: Induction of PmexCD-oprJ-lacZ expression in Pseudomonas aeruginosa K2899 at 15 ug/ml by beta-galactosidase reporter assay; format: functional, organism-based
Pseudomonas aeruginosa [9] = experiment: Induction of mexCD-oprJ expression in AlgU and NfxB-positive Pseudomonas aeruginosa K767; format: functional, organism-based
Pseudomonas aeruginosa [10] = experiment: Induction of PmexCD-oprJ-lacZ expression in Pseudomonas aeruginosa K2899 at 1.25 ug/ml by beta-galactosidase reporter assay; format: functional, organism-based
Pseudomonas aeruginosa [11] = experiment: Antimicrobial activity against NfxB-and AglU-negative Pseudomonas aeruginosa K2895 harboring plasmid pMMB206 carrying AlgU gene; format: functional
Pseudomonas aeruginosa [12] = experiment: Induction of PmexCD-oprJ-lacZ expression in Pseudomonas aeruginosa K2899 at 16 ug/ml by beta-galactosidase reporter assay; format: functional, organism-based
Pseudomonas aeruginosa [13] = experiment: Induction of PmexCD-oprJ-lacZ expression in AlgU-negative Pseudomonas aeruginosa K2901 at 3.1 ug/ml by beta-galactosidase reporter assay; format: functional, organism-based
Pseudomonas aeruginosa [14] = experiment: Induction of mexCD-oprJ expression in Pseudomonas aeruginosa K2895 harboring plasmid pMMB206 carrying AlgU gene; format: functional, organism-based
Pseudomonas aeruginosa [15] = experiment: Antimicrobial activity against CDJ -positive Pseudomonas aeruginosa K2889; format: functional; how it was run: as §1
Pseudomonas aeruginosa [16] = experiment: Antimicrobial activity against CDJ-negative and AlgU-positive Pseudomonas aeruginosa K2896; format: functional
Pseudomonas aeruginosa [17] = experiment: Induction of PmexCD-oprJ-lacZ expression in Pseudomonas aeruginosa K2899 at 11.6 ug/ml by beta-galactosidase reporter assay; format: functional, organism-based
Pseudomonas aeruginosa [18] = experiment: Antimicrobial activity against CDJ and AlgU-positive Pseudomonas aeruginosa K767; format: functional
Pseudomonas aeruginosa [19] = experiment: Induction of PmexCD-oprJ-lacZ expression in Pseudomonas aeruginosa K2899 at 3.1 ug/ml by beta-galactosidase reporter assay; format: functional, organism-based
Pseudomonas aeruginosa [20] = experiment: Antimicrobial activity against CDJ-positive and AlgU-negative Pseudomonas aeruginosa K2443 harboring plasmid pMMB206; format: functional
Pseudomonas aeruginosa [21] = experiment: Induction of mexCD-oprJ expression in AlgU-positive and NfxB-negative Pseudomonas aeruginosa K1536; format: functional, organism-based
Pseudomonas aeruginosa [22] = experiment: Antimicrobial activity against CDJ-positive and AlgU-negative Pseudomonas aeruginosa K2443; format: functional
Pseudomonas aeruginosa [23] = experiment: Antimicrobial activity against CDJ -negative Pseudomonas aeruginosa K2891; format: functional
Pseudomonas aeruginosa [24] = experiment: Induction of PmexCD-oprJ-lacZ expression in AlgU-negative Pseudomonas aeruginosa K2901 at 16 ug/ml by beta-galactosidase reporter assay; format: functional, organism-based
Pseudomonas aeruginosa [25] = experiment: Induction of PmexCD-oprJ-lacZ expression in Pseudomonas aeruginosa K2899 at 0.125 ug/ml by beta-galactosidase reporter assay; format: functional, organism-based
Pseudomonas aeruginosa [26] = experiment: Induction of PmexCD-oprJ-lacZ expression in AlgU-negative Pseudomonas aeruginosa K2901 at 8 ug/ml by beta-galactosidase reporter assay; format: functional, organism-based
Pseudomonas aeruginosa [27] = experiment: Antimicrobial activity against NfxB- and AlgU-negative Pseudomonas aeruginosa K2895 harboring plasmid pMMB206; format: functional
Pseudomonas aeruginosa [28] = experiment: Antimicrobial activity against CDJ-negative and AlgU-positive Pseudomonas aeruginosa K1521; format: functional; how it was run: as §1
Pseudomonas aeruginosa [29] = experiment: Induction of PmexCD-oprJ-lacZ expression in AlgU-negative Pseudomonas aeruginosa K2901 at 0.16 ug/ml by beta-galactosidase reporter assay; format: functional, organism-based
Pseudomonas aeruginosa [30] = experiment: Induction of mexCD-oprJ expression in mexB and mexXY deficient and AlgU-positive Pseudomonas aeruginosa K1542 at 2.5 ug/ml by semiquantitative RT-PCR; format: functional, organism-based
Pseudomonas aeruginosa [31] = experiment: Antimicrobial activity against NfxB-negative and AlgU-positive Pseudomonas aeruginosa K1536; format: functional
Pseudomonas aeruginosa [32] = experiment: Antimicrobial activity against CDJ-positive and AlgU-negative Pseudomonas aeruginosa K2897; format: functional; how it was run: as §1
Pseudomonas aeruginosa [33] = experiment: Induction of PmexCD-oprJ-lacZ expression in AlgU-negative Pseudomonas aeruginosa K2901 at 15 ug/ml by beta-galactosidase reporter assay; format: functional, organism-based
Pseudomonas aeruginosa [34] = experiment: Induction of PmexCD-oprJ-lacZ expression in Pseudomonas aeruginosa K2899 at 8 ug/ml by beta-galactosidase reporter assay; format: functional, organism-based
Pseudomonas aeruginosa [35] = experiment: Induction of PmexCD-oprJ-lacZ expression in AlgU-negative Pseudomonas aeruginosa K2901 at 11.6 ug/ml by beta-galactosidase reporter assay; format: functional, organism-based
Pseudomonas aeruginosa [36] = experiment: Antimicrobial activity against NfxB- and AlgU-negative Pseudomonas aeruginosa K2895; format: functional
Pseudomonas aeruginosa [37] = experiment: Induction of PmexCD-oprJ-lacZ expression in AlgU-negative Pseudomonas aeruginosa K2901 at 0.125 ug/ml by beta-galactosidase reporter assay; format: functional, organism-based
Pseudomonas aeruginosa [38] = experiment: Induction of mexCD-oprJ expression in Pseudomonas aeruginosa K2895 harboring plasmid pMMB206; format: functional, organism-based
Pseudomonas aeruginosa [39] = experiment: Induction of mexCD-oprJ expression in Pseudomonas aeruginosa PAO1 K767 at 100 ug/ml after 2.5 hrs by semiquantitative RT-PCR; format: functional, organism-based

In the case of `CCCCC(CC)CNC(=N)NC(=N)NCCCCCCNC(=N)NC(=N)NCC(CC)CCCC` (centres undefined), the Activity (Pseudomonas aeruginosa [1]) is reported as “Active”.
For `N=C(NCCCCCCNC(=N)NC(=N)Nc1ccc(Cl)cc1)NC(=N)Nc1ccc(Cl)cc1` [CHLORHEXIDINE], the Activity (Pseudomonas aeruginosa [2]) was “Active”, the Activity (Pseudomonas aeruginosa [3]) was “Active” and the MIC (Pseudomonas aeruginosa [4]) was 10 µg/mL (≈ 19.8 µM). For the same compound, the Activity (Pseudomonas aeruginosa [5]) was “Active”, the MIC (Pseudomonas aeruginosa [6]) was 0.625 µg/mL (≈ 1.24 µM) and the MIC (Pseudomonas aeruginosa [7]) was 10 µg/mL (≈ 19.8 µM). For the same compound, the Activity (Pseudomonas aeruginosa [8]) was “Active”, the Activity (Pseudomonas aeruginosa [9]) was “Active” and the Activity (Pseudomonas aeruginosa [10]) was “Active”. The MIC (Pseudomonas aeruginosa [11]) was 20 µg/mL (≈ 39.6 µM), the Activity (Pseudomonas aeruginosa [12]) was “Active” and the Activity (Pseudomonas aeruginosa [13]) was “Active”. The Activity (Pseudomonas aeruginosa [14]) was “Active”, the MIC (Pseudomonas aeruginosa [15]) was over 50 µg/mL and the MIC (Pseudomonas aeruginosa [16]) was 2.5 µg/mL (≈ 4.95 µM). The Activity (Pseudomonas aeruginosa [17]) was “Active”, the MIC (Pseudomonas aeruginosa [18]) was 10 µg/mL (≈ 19.8 µM) and the Activity (Pseudomonas aeruginosa [19]) was “Active”. The MIC (Pseudomonas aeruginosa [20]) was 2.5 µg/mL (≈ 4.95 µM), the Activity (Pseudomonas aeruginosa [21]) was “Active” and the MIC (Pseudomonas aeruginosa [22]) was 2.5 µg/mL (≈ 4.95 µM). The MIC (Pseudomonas aeruginosa [23]) was 10 µg/mL (≈ 19.8 µM), the Activity (Pseudomonas aeruginosa [24]) was “Active” and the Activity (Pseudomonas aeruginosa [25]) was “Active”. The Activity (Pseudomonas aeruginosa [26]) was “Active”, the MIC (Pseudomonas aeruginosa [27]) was 2.5 µg/mL (≈ 4.95 µM) and the MIC (Pseudomonas aeruginosa [28]) was 5 µg/mL (≈ 9.89 µM). For the same compound, the Activity (Pseudomonas aeruginosa [29]) was “Active”, the Activity (Pseudomonas aeruginosa [30]) was “Active” and the MIC (Pseudomonas aeruginosa [31]) was 20 µg/mL (≈ 39.6 µM). For the same compound, the MIC (Pseudomonas aeruginosa [32]) was 1.25 µg/mL (≈ 2.47 µM), the Activity (Pseudomonas aeruginosa [33]) was “Active” and the Activity (Pseudomonas aeruginosa [34]) was “Active”. The Activity (Pseudomonas aeruginosa [35]) was “Active”, the MIC (Pseudomonas aeruginosa [36]) was 2.5 µg/mL (≈ 4.95 µM) and the Activity (Pseudomonas aeruginosa [37]) was “Active”. For the same compound, the Activity (Pseudomonas aeruginosa [38]) was “Active”.
With CETRIMIDE the Activity (Pseudomonas aeruginosa [39]) was “Active”.
